Only some compounds are listed: those with a hit (about 4.5% of all), similar ones and a draw of the others.
MrgX1 agonist – activates human MrgX1 receptor signaling; Q96LB2; MrgX1-HEK293 cells, Fluo-4 calcium fluorescence, agonist mode; hits give high values; B-score at 10 µM; hit rate 0.44% among 310,000; AID 588627;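 active = calcium response B-score plate-corrected fluorescence ratio at least 3 library SD, with starting fluorescence B-score inside 5 SD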
Target sequence (Q96LB2 whole entry, looked up): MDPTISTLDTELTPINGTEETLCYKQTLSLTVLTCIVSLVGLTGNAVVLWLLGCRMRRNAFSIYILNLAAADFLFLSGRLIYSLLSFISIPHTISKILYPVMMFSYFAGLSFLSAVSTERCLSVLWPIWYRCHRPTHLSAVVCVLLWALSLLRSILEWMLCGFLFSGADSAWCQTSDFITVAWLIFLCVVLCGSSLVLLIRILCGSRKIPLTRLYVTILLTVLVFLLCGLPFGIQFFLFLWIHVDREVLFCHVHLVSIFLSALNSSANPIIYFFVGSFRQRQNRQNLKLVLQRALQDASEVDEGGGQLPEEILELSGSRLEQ
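Material: HEK293 cells stably expressing human MrgX1 receptor | Quantity: 15,000 cells per well | Times: Cells plated overnight, dye loaded 0.5 h 37 °C, 0.5 h room temperature | Measured by: Kinetic Fluo-4 NW fluorescence of intracellular calcium | Control set: Positive and negative controls per plate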
MrgX1 antagonist – antagonists of human MrgX1 receptor; Q96LB2; MRGX1-HEK293 calcium flux, Fluo-4, BAM8-22 antagonism; hits give low values; B-score at 10 µM; hit rate 1.3% among 310,000; AID 588676;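 active = calcium-response B-score plate-corrected more than 3 library SD below zero, starting fluorescence within 5 deviations, no agonist response on first addition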;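 note: peak minus trough fluorescence over baseline after final BAM8-22 challenge near maximal dose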
PHOSPHO1 block – blocks human PHOSPHO1 phosphatase activity; Q8TCT1; hit rate 1.1% among 290,000; inhibition, % at 13.3 µM; recombinant PHOSPHO1, absorbance phosphatase assay; in the data active = inhibition above about 60%
RGS4 block – human RGS4 inhibition; B-score at 10 µM; P49798; hit rate 0.45% among 310,000; HEK293 M3R/RGS4 inducible, Fluo-4 calcium flux; hits give high values; triggered by carbachol at its EC20;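 active = B-score, a plate-corrected calcium signal, over three deviations above library mean, with baseline fluorescence within five deviations of library mean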;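 note: RGS4 expression induced by doxycycline in cells with stable M3 receptor; B-score is computed from the integrated fluorescence ratio over baseline after carbachol; higher B-score means a larger calcium signal and so more RGS4 inhibition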
Target sequence (P49798 whole entry, looked up): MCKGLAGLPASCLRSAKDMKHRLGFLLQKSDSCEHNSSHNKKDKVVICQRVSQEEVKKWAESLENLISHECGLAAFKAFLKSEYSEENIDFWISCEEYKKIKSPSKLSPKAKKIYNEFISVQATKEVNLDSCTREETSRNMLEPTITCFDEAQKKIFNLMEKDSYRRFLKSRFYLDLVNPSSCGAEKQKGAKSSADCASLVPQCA
RGS4 act – RGS4 potentiation or activation; AID 463111; HEK293 M3R/inducible RGS4, carbachol calcium flux Fluo4; hits give low values; B-score at 10 µM; hit rate 0.92% among 310,000;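 active = B-score of the integrated calcium signal more than 4 SD below the library mean, with starting fluorescence not abnormally high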;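 note: negative B-score means reduced calcium response which marks RGS4 activation or potentiation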
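Assay system: HEK293 FlpIn-TREx cells, stable M3R, doxycycline-inducible RGS4 / Probe or stimulus: carbachol, ECmax concentration / Times: overnight RGS4 induction, 30 min dye load 37 °C, 20 min compound RT / Signal: kinetic calcium fluorescence imaging with Fluo4-AM dye, 2 µM / Measure: Agonist-evoked peak-minus-minimum fluorescence over baseline, integrated ratio, B score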
MrgX1 allo act – human MrgX1 positive allosteric modulation, primary screen; AID 588675; MrgX1-HEK293, Fluo-4 calcium flux, FDSS; hits give high values; Q96LB2; B-score at 10 µM; hit rate 0.63% among 310,000;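 active = plate-corrected calcium response at least 3 library SD above typical, normal starting fluorescence, not activating the receptor alone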;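 note: compound read alongside a low EC10 to EC30 dose of BAM8-22 agonist; peak minus trough fluorescence over baseline measured at the second addition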
MrgX1 allo conf – reconfirmed allosteric activator of human MrgX1 receptor. hit rate 13% among 1,200. MrgX1-HEK293, Fluo-4 calcium fluorescence, FDSS. shares compounds with MrgX1 allo act. activation (ratio percentage), % at 10 µM;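 active = ratio at least 3 SD above the weak peptide control, stable starting fluorescence, no direct agonism earlier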;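 note: compound followed by low BAM8-22 agonist challenge near EC20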
HEK293 Ca flux – counter-screen for MrgX1 antagonists: effect in parental HEK293 cells | shares compounds with MrgX1 antagonist | Fluo-4 calcium fluorescence, FDSS | fluorescence ratio F(max-min)/F0 at 10 µM | hit rate 2% among 4,000 | AID 624111;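 active = duplicate-averaged calcium fluorescence ratio at least three times the standard deviation of buffer wells, a nonspecific response in parental cells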
HEK293 Ca counter – counter-screen for MrgX1 allosteric activators: effect in parental HEK293 cells; shares compounds with MrgX1 antagonist; parental HEK293 calcium flux, Fluo-4 fluorescence ratio; hits give high values; fluorescence ratio F(max-min)/F0 at 10 µM; hit rate 0.4% among 4,000; AID 624114;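 active = calcium fluorescence ratio, averaged over duplicates, at least 3 SD of the buffer-well ratio, meaning a nonspecific response in receptor-free cells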;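 note: untransfected parental HEK293 lacking MrgX1 used as counterscreen for MrgX1 allosteric activators; fluorescence change taken during the second addition on a kinetic imager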
HEK293 Ca cntr2 – counter-screen for MrgX1 activators: effect in parental HEK293 cells; shares compounds with MrgX1 antagonist; hit rate 8.7% among 4,000; fluorescence ratio F(max-min)/F0 at 10 µM; AID 624115; Fluo-4 calcium fluorescence (FDSS); hits give high values;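 active = calcium fluorescence ratio at least three times the spread of buffer wells, meaning a non-specific response in parental cells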
An asterisk follows results filed as active; i = inactive; nt = not tested or not shown.

SMILES	MrgX1 agonist	MrgX1 antagonist	PHOSPHO1 block	RGS4 block	RGS4 act	MrgX1 allo act	MrgX1 allo conf	HEK293 Ca flux	HEK293 Ca counter	HEK293 Ca cntr2
O=C(C1CCCN(S(=O)(=O)c2cccs2)C1)N1CCc2ccccc2C1 (stereo not drawn)	i	i	-6	i	i	9.6*	i	i	i	i
CN(C)S(=O)(=O)c1cc(NC(=O)CN2CCN(c3ccccc3O)CC2)ccc1Cl	i	i	11	i	i	i	nt	nt	nt	nt
CNS(=O)(=O)c1ccc(CCC(=O)N2CCN(c3ccccc3OC)CC2)cc1	i	i	32	i	i	11*	i	i	i	i
Cc1ccc(-n2c(COc3cccc(C)c3)n[nH]c2=S)cc1	i	i	2	i	i	11*	i	i	i	i
C/C(=N/OCC(=O)Nc1ccc(C)cc1C)c1cccs1	i	i	8	i	i	27*	3.9%*	i	i	i
CC(=O)c1c(-c2ccc(C)cc2)nc2c3ccccc3ccn12	i	i	64*	i	i	6.8*	16%*	i	i	i
COc1ccccc1NC(=O)c1ccc(Br)c(S(=O)(=O)N2CCCC2)c1	i	i	18	i	i	i	nt	nt	nt	nt
O=C(Cc1ccsc1)Nc1ccc(S(=O)(=O)C(F)F)cc1	i	i	0	i	i	i	nt	nt	nt	nt
CCSc1nc2ccccc2c(=O)n1Cc1ccc(F)cc1	i	i	-13	i	i	9.8*	i	i	i	i
O=C1COc2ccc(S(=O)(=O)NCc3ccc(Cl)cc3)cc2N1	i	i	42	i	i	6.5*	i	i	i	i
CC(O)CNc1nc2ccccc2n1CC(=O)NC12CC3CC(CC(C3)C1)C2 (stereo not drawn)	i	i	-7	i	i	7.4*	i	i	i	i
OCc1cccc(Nc2ncnc3sc4c(c23)CCCCC4)c1	i	i	-29	i	i	i	nt	nt	nt	nt
Cc1cccc(C)c1NC1=NC(=S)N(c2ccc(C(=O)O)cc2)C12CCCCC2	i	i	5	i	i	7.2*	i	i	i	i
COc1ccccc1N(C)S(=O)(=O)c1ccc(C(=O)N2CCCc3ccccc32)cc1	i	i	37	i	i	i	nt	nt	nt	nt
O=c1[nH]c2ccccc2n2cnnc12	i	i	0	i	i	i	nt	nt	nt	nt
CCn1c(SCC(=O)N2CCCCCC2)nc2c(c1=O)SCC2	i	i	17	i	i	i	nt	nt	nt	nt
CC(C)(C)[C@H]1C=C(C(=O)O)O[C@@H](OCc2ccc(CO)cc2)C1	i	i	nt	i	i	i	nt	nt	nt	nt
CN(C)S(=O)(=O)N1CCC(Oc2cccc(C(=O)NC3CCCCC3)c2)CC1	i	i	41	i	i	i	nt	nt	nt	nt
COc1ccccc1NS(=O)(=O)c1cccc(C(=O)NCc2ccco2)c1	i	i	4	i	i	i	nt	nt	nt	nt
Cn1cccc1-c1nc2ccc(NC(=O)c3ccccc3)cc2[nH]1	i	i	2	i	i	7.2*	39%*	i	i	i
COCCN(C(=S)Nc1ccc(C(C)C)cc1)C(C)c1cccs1 (stereo not drawn)	i	i	37	i	i	i	nt	nt	nt	nt
COC1(c2cc(-c3ccccc3)nc(N)n2)CCCCC1	i	i	3	i	i	31*	28%*	i	i	i
COc1ccc(C2=CC(c3ccc(F)cc3)n3nnnc3N2)cc1 (stereo not drawn)	i	i	-3	i	i	7*	i	i	i	i
